Assay results published in ChEMBL document CHEMBL1131615, “Synthesis and tyrosine kinase inhibitory activity of a series of 2-amino-8H-pyrido[2,3-d]pyrimidines: identification of potent, selective platelet-derived growth factor receptor tyrosine kinase inhibitors” (J Med Chem, 1998).
Each block holds one compound with its values, some of them ahead of it.

Key:
[1] = biological target: Proto-oncogene tyrosine-protein kinase Src (Mus musculus, UniProt P05480); experiment: Inhibition of mouse c-Src tyrosine kinase
[2] = biological target: Fibroblast growth factor receptor (Mus musculus, UniProt P21803+Q03142+P16092+Q61851); experiment: Inhibition of mouse fibroblast growth factor receptor tyrosine kinase (FGFr); assay type: protein assay
[3] = biological target: Platelet-derived growth factor receptor (Mus musculus, UniProt P05622+P26618); experiment: Inhibition against of platelet-derived growth factor receptor (PDGFr)
[4] = biological target: T1, Platelet-derived growth factor receptor (PDGFr) (Rattus norvegicus, UniProt P20786+Q05030); experiment: Inhibition of PDGF-stimulated Platelet-derived growth factor receptor autophosphorylation in rat aortic vascular smooth muscle cells (RAVSMCs) after 2 hr
[5] = tested on: C6; experiment: Ratio of treated/control C6 glioma cell tumor mass at 40 mg/kg peroral dose, days 1-15 administration; assay type: functional; conditions: route oral
Summary of the method: (§1)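 Nude mouse sc axillary tumor-fragment xenografts implanted on day 0 (6-8 treated, 12 controls), with oral dosing on the stated schedule. T/C = median treated tumor mass / median control tumor mass × 100%, on the last therapy day.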

[6] = tested on: DU-145; experiment: Weight change after 48 mg/kg peroral dose, days 16-20,23-27,30-34 treatment of DU-145 cell tumor
[7] = Compound was tested for time to reach Cmax in three male Wistar rats at a single 5 mg/kg oral gavage dose.; assay type: ADME, organism-based; set-up: dose 5 mg/kg, route oral; conditions: rat, in vivo
Summary of the method: (§2)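 Single 5 mg/kg oral gavage dose given to three male Wistar rats, in 17% PEG 400/83% methylcellulose (0.5%). Heparinized plasma was taken by jugular vein cannula from 0 to 48 h; lower limit of quantitation was 10 ng/mL. Noncompartmental analysis: t1/2 = 0.693/λz (log-linear terminal regression); AUC by trapezoidal rule, extrapolated to infinity.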

[8] = tested on: Mus musculus; experiment: Ratio of treated/control PDGF-transfected cell tumor mass at 20 mg/kg peroral dose, days 1-15 administration; assay type: functional; conditions: route oral; summary of the method: as §1
[9] = tested on: Mus musculus; experiment: Weight change after 20 mg/kg peroral dose, days 1-15 treatment of PDGF-transfected cell tumor; assay type: functional, organism-based; set-up: dose 20 mg/kg
Summary of the method: (§3)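 Nude mice (18-22 g), randomized, implanted sc in the right axilla on day 0 with tumor fragments maintained by serial passage in nude mice. Tumors were C6 rat glioma, NIH 3T3 transfected with human PDGF ββ, or DU-145 prostate. At least 6 mice per group, 12 controls. Oral dosing by average cage weight on the stated days.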

[10] = tested on: C6; experiment: C6 glioma 3-day proliferation followed by soft agar growth without treatment; assay type: functional, cell-based; conditions: Rattus norvegicus, C6, 72 h
Summary of the method: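 C6 rat glioma cells exposed to a range of compound concentrations for 3 days in culture, then cloned in soft agar with drug removed. IC50 derived.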

[11] = tested on: C6; experiment: Delay between treated (T) and control (C) C6 glioma cell tumors reaching 750 mg at 40 mg/kg peroral dose, days 1-15 administration; assay type: functional; conditions: route oral; summary of the method: as §3
[12] = tested on: C6; experiment: Weight change after 40 mg/kg peroral dose, days 1-15 treatment of C6 glioma cell tumor; assay type: functional; conditions: route oral; summary of the method: as §3
[13] = tested on: Mus musculus; experiment: Delay between treated (T) and control (C) PDGF-transfected cell tumors reaching 750 mg at 20 mg/kg peroral dose, days 1-15 administration; assay type: functional; conditions: route oral; summary of the method: as §3
[14] = tested on: DU-145; experiment: Delay between treated (T) and control (C) DU-145 cell tumors reaching 750 mg at 48 mg/kg peroral dose, days 16-20,23-27,30-34 administration; assay type: functional; conditions: route oral; summary of the method: as §3
[15] = tested on: C6; experiment: Net reduction in C6 glioma cell tumor burden after 40 mg/kg peroral dose, days 1-15 administration; assay type: functional; conditions: route oral
Summary of the method: (§4)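 Tumor lines (C6 rat glioma; NIH 3T3 fibroblasts transfected with human PDGF-ββ; DU-145 prostatic adenocarcinoma) were kept by serial passage in nude mice. Randomized nude mice weighing 18-22 g received sc tumor fragments in the right axilla on day 0, with at least 6 per treated group and 12 controls. Oral dosing was based on average cage weight. Net cell kill is given as log10.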

[16] = tested on: Rattus norvegicus; experiment: Compound was tested for area under concentration -time curve from time 0 to time of last detectable concentration in three male Wistar rats at a single 5 mg/kg oral gavage dose; assay type: ADME, organism-based; set-up: dose 5 mg/kg, route oral; conditions: in vivo; summary of the method: as §2
[17] = Compound was tested for maximum observed concentration in three male Wistar rats at a single 5 mg/kg oral gavage dose; assay type: ADME, organism-based; set-up: dose 5 mg/kg, route oral; conditions: rat, in vivo; summary of the method: as §2
[18] = Compound was tested for apparent terminal phase elimination half life in three male Wistar rats at a single 5 mg/kg oral gavage dose; assay type: ADME, organism-based; set-up: dose 5 mg/kg, route oral; conditions: rat, in vivo; summary of the method: as §2
[19] = tested on: C6; experiment: Inhibition of rat C6 glioma cell proliferation in sulforhodamine B assay; assay type: functional, cell-based
Summary of the method: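 C6 rat glioma cells cultured 4 days with a range of compound concentrations; growth read by sulforhodamine B staining, giving IC50.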

[20] = tested on: Mus musculus; experiment: Net reduction in PDGF-transfected cell tumor burden after 20 mg/kg peroral dose, days 1-15 administration; assay type: functional; conditions: route oral; summary of the method: as §4
[21] = tested on: DU-145; experiment: Net reduction in DU-145 cell tumor burden after 48 mg/kg peroral dose, days 16-20,23-27,30-34 administration; assay type: functional; conditions: route oral; summary of the method: as §4
[22] = biological target: T1, Platelet-derived growth factor receptor (PDGFr); experiment: Inhibition of PDGF-stimulated Platelet-derived growth factor receptor autophosphorylation in C6 rat glioma cells after 2 hr; assay type: cell-based
[23] = tested on: Rattus norvegicus; experiment: Compound was tested for area under concentration -time curve from time 0 to time infinity in three male Wistar rats at a single 5 mg/kg oral gavage dose; assay type: ADME, organism-based; set-up: dose 5 mg/kg, route oral; conditions: in vivo; summary of the method: as §2
[24] = tested on: DU-145; experiment: Ratio of treated/control DU-145 cell tumor mass at 48 mg/kg peroral dose, days 16-20, 23-27, 30-34 administration; assay type: functional; conditions: route oral; summary of the method: as §1
[25] = tested on: C6; experiment: C6 glioma 3-day proliferation followed by soft agar growth with continuous treatment; assay type: functional, cell-based; conditions: Rattus norvegicus, C6, 72 h
Summary of the method: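 C6 rat glioma cells exposed to a range of compound concentrations for 3 days in culture, then cloned in soft agar with drug kept present throughout colony growth. IC50 derived.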

[26] = tested on: Rattus norvegicus; experiment: Compound was tested for area under concentration -time curve from time 0 to time infinity in three male Wistar rats at a single 5 mg/kg oral gavage dose.; assay type: ADME, organism-based; set-up: dose 5 mg/kg, route oral; conditions: in vivo; summary of the method: as §2

Chain of Proto-oncogene tyrosine-protein kinase Src (P05480 2-535 limits assumed): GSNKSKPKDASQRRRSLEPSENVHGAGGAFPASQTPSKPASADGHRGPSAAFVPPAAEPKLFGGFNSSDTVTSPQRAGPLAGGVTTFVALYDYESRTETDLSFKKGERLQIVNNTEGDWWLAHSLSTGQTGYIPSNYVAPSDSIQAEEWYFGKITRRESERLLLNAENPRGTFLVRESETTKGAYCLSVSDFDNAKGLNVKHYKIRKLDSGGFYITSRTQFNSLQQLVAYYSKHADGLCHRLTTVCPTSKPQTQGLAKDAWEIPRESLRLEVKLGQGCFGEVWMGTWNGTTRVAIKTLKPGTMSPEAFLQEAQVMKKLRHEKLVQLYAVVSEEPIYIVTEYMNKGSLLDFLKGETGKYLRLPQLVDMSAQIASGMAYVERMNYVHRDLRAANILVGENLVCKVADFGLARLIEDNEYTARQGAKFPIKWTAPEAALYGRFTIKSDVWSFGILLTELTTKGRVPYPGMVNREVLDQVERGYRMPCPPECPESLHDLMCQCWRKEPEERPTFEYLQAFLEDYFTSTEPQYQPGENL

Compound: CNc1ncc2cc(-c3ccsc3)c(=O)n(C)c2n1
IC50 [1]: > 50000 nM
IC50 [2]: > 50 µM
IC50 [3]: > 50000 nM

Compound: CCN(CC)CCOc1ccc(Nc2ncc3cc(-c4ccccc4)c(=O)n(CC)c3n2)cc1
T/C [5]: 0%
Weight change [6]: Weight gain
Tmax [7]: 2.67 h
T/C [8]: 1%
Weight change [9]: Weight gain
IC50 [10]: 0.15 µM
T-C [11]: 9.6 days
Weight change [12]: -0.7 g
T-C [13]: 6.9 days
T-C [14]: 11.4 days
Net log cell kill [15]: -0.3
IC50 [1]: 31 nM
AUC [16]: 525 ng·h/mL
Cmax [17]: 78.3 ng/mL
IC50 [2]: 0.088 µM
half-life [18]: 399 min
IC50 [19]: 1.2 µM
Net log cell kill [20]: -1.2
Net log cell kill [21]: -0.4
IC50 [22]: 3 nM
IC50 [3]: 31 nM
AUC [23]: 828 ng·h/mL
T/C [24]: 40%
IC50 [25]: 120 nM

Compound: CCn1c(=O)c(-c2ccccc2)cc2cnc(Nc3ccccc3)nc21
IC50 [4]: 0.0046 µM
IC50 [1]: 1800 nM
IC50 [2]: 1.5 µM
IC50 [22]: > 25 nM
IC50 [3]: 180 nM

Compound: Cn1c(=O)c(-c2ccsc2)cc2cnc(Nc3ccccc3)nc21
IC50 [1]: 8100 nM
IC50 [2]: > 50 µM
IC50 [3]: 800 nM

Compound: Nc1ncc2cc(-c3c(Cl)cccc3Cl)c(=O)n(CC(=O)O)c2n1
IC50 [1]: > 50000 nM
IC50 [2]: 7.9 µM
IC50 [3]: > 50000 nM

Compound: Cn1c(=O)c(-c2cccs2)cc2cnc(Nc3ccccc3)nc21
IC50 [1]: > 50000 nM
IC50 [2]: > 50 µM
IC50 [3]: 950 nM

Compound: Cn1c(=O)c(-c2ccc(-c3ccccc3)cc2)cc2cnc(Nc3ccccc3)nc21
IC50 [1]: > 50000 nM
IC50 [2]: > 50 µM
IC50 [3]: > 50000 nM

Compound: Cn1c(=O)c(-c2ccsc2)cc2cnc(N)nc21
IC50 [1]: > 50000 nM
IC50 [2]: > 50 µM
IC50 [3]: 24400 nM

Compound: CCn1c(=O)c(-c2ccsc2)cc2cnc(Nc3ccccc3)nc21
IC50 [1]: 41000 nM
IC50 [2]: > 50 µM
IC50 [22]: > 25 nM
IC50 [3]: 410 nM

Compound: Cn1c(=O)c(-c2ccccc2)cc2cnc(Nc3ccccc3)nc21
IC50 [1]: 2400 nM
IC50 [2]: 5 µM
IC50 [3]: 290 nM

Compound: Nc1ncc2cc(-c3c(Cl)cccc3Cl)c(=O)n(CCCOCc3ccccc3)c2n1
IC50 [1]: 1400 nM
IC50 [2]: 3.2 µM
IC50 [3]: 6800 nM

Compound: Cn1c(=O)c(-c2ccsc2)cc2cnc(Nc3ccncc3)nc21
IC50 [1]: 1700 nM
IC50 [2]: 22.6 µM
IC50 [3]: 480 nM

Now from value to compound, other results behind:

IC50 [1]: 630 nM
IC50 [2]: 0.51 µM
IC50 [3]: 1200 nM
Compound: CCCn1c(=O)c(-c2c(Cl)cccc2Cl)cc2cnc(N)nc21

IC50 [4]: 0.054 µM
IC50 [1]: 210 nM
IC50 [2]: 2.9 µM
IC50 [3]: 54 nM
Compound: CCN(CC)CCOc1ccc(Nc2ncc3cc(-c4ccsc4)c(=O)n(C)c3n2)cc1

IC50 [1]: 340 nM
IC50 [2]: 1.7 µM
IC50 [3]: 5000 nM
Compound: COC(=O)Cn1c(=O)c(-c2c(Cl)cccc2Cl)cc2cnc(N)nc21

IC50 [1]: 330 nM
IC50 [2]: 0.58 µM
IC50 [3]: 1200 nM
Compound: CCCCn1c(=O)c(-c2c(Cl)cccc2Cl)cc2cnc(N)nc21

IC50 [1]: 180 nM
IC50 [2]: 0.37 µM
IC50 [3]: 1100 nM
Compound: Nc1ncc2cc(-c3c(Cl)cccc3Cl)c(=O)n(CCCO)c2n1

IC50 [1]: 160 nM
IC50 [2]: 1.4 µM
IC50 [3]: 4200 nM
Compound: Nc1ncc2cc(-c3c(Cl)cccc3Cl)c(=O)n(Cc3ccccc3)c2n1

IC50 [1]: 50 nM
IC50 [2]: 0.88 µM
IC50 [3]: 1800 nM
Compound: CN(C)CCCn1c(=O)c(-c2c(Cl)cccc2Cl)cc2cnc(N)nc21

IC50 [1]: 630 nM
IC50 [3]: 1200 nM
Compound: Nc1ncc2cc(-c3c(Cl)cccc3Cl)c(=O)n(Cc3ccncc3)c2n1

IC50 [1]: 160 nM
IC50 [3]: 980 nM
Compound: CCn1c(=O)c(-c2c(Cl)cccc2Cl)cc2cnc(N)nc21

IC50 [1]: 890 nM
IC50 [2]: 0.5 µM
IC50 [3]: 1600 nM
Compound: CC(C)Cn1c(=O)c(-c2c(Cl)cccc2Cl)cc2cnc(N)nc21

IC50 [1]: 560 nM
IC50 [2]: 1.7 µM
IC50 [3]: 7200 nM
Compound: CC(C)(C)OC(=O)Cn1c(=O)c(-c2c(Cl)cccc2Cl)cc2cnc(N)nc21

IC50 [1]: 260 nM
IC50 [2]: 1.3 µM
IC50 [3]: 3800 nM
Compound: Cn1c(=O)c(-c2c(Cl)cccc2Cl)cc2cnc(N)nc21

IC50 [1]: 140 nM
IC50 [2]: 0.35 µM
IC50 [3]: 42 nM
Compound: CCN(CC)CCOc1ccc(Nc2ncc3cc(-c4ccccc4)c(=O)n(C)c3n2)cc1

Tmax [7]: 1.5 h
IC50 [1]: 410 nM
AUC [16]: 4760 ng·h/mL
Cmax [17]: 730 ng/mL
IC50 [2]: 1.1 µM
half-life [18]: 223 min
IC50 [22]: 58 nM
IC50 [3]: 74 nM
AUC [26]: 5240 ng·h/mL
Compound: CCn1c(=O)c(-c2ccccc2)cc2cnc(Nc3ccncc3)nc21
IC50 [10]: 13.2 µM
IC50 [19]: 7.2 µM
IC50 [25]: 4900 nM

IC50 [1]: 17 nM
IC50 [2]: 0.03 µM
IC50 [3]: 150 nM
Compound: CCN(CC)CCOc1ccc(Nc2ncc3cc(-c4c(Cl)cccc4Cl)c(=O)n(CC)c3n2)cc1

IC50 [1]: 470 nM
IC50 [2]: 4.7 µM
IC50 [3]: 320 nM
Compound: Cn1c(=O)c(-c2ccccc2)cc2cnc(Nc3ccncc3)nc21
